The source made the active and inactive calls. The rule behind the calls is not given here.

System in the first data set: not listed separately
As to the kind of experiment: Metabolic stability in rat hepatic microsomes assessed as parent compound remaining at 5 uM after 60 mins in presence of NADPH by LC-MS analysis. The data set is classed as ADME, Microsome. Particulars: liver microsomes, read-out: Stability. A digest of the protocol: (§1)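 Compound at 5 μM incubated at 37 °C with rat liver microsomes (1 mg/mL) in potassium phosphate buffer with 1 mM NADPH; quenched with ice-cold EtOAc, centrifuged, supernatant analysed by LC/MS (C18, water/acetonitrile with 0.1% formic acid gradient, UV 254 nm) for parent remaining; mean ± SEM, n = 3.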
Turning to `CCN(CC)c1nc(Nc2ccc3ncoc3c2)nc(OC(C(F)(F)F)C(F)(F)F)n1`, the remaining at 1 h, 5 µM amounted to 60%.

A further data set deals with T1, Cystic fibrosis transmembrane conductance regulator (Homo sapiens, UniProt P13569). As to the kind of experiment: Activation of human CFTR expressed in FRT cells co-expressing YFP assessed as increase in forskolin-stimulated iodide influx measured after 10 mins for 2 to 12 sec by fluorescence assay. The data set is classed as cell-based.
Details: not given
Target sequence in this assay (P13569 whole entry): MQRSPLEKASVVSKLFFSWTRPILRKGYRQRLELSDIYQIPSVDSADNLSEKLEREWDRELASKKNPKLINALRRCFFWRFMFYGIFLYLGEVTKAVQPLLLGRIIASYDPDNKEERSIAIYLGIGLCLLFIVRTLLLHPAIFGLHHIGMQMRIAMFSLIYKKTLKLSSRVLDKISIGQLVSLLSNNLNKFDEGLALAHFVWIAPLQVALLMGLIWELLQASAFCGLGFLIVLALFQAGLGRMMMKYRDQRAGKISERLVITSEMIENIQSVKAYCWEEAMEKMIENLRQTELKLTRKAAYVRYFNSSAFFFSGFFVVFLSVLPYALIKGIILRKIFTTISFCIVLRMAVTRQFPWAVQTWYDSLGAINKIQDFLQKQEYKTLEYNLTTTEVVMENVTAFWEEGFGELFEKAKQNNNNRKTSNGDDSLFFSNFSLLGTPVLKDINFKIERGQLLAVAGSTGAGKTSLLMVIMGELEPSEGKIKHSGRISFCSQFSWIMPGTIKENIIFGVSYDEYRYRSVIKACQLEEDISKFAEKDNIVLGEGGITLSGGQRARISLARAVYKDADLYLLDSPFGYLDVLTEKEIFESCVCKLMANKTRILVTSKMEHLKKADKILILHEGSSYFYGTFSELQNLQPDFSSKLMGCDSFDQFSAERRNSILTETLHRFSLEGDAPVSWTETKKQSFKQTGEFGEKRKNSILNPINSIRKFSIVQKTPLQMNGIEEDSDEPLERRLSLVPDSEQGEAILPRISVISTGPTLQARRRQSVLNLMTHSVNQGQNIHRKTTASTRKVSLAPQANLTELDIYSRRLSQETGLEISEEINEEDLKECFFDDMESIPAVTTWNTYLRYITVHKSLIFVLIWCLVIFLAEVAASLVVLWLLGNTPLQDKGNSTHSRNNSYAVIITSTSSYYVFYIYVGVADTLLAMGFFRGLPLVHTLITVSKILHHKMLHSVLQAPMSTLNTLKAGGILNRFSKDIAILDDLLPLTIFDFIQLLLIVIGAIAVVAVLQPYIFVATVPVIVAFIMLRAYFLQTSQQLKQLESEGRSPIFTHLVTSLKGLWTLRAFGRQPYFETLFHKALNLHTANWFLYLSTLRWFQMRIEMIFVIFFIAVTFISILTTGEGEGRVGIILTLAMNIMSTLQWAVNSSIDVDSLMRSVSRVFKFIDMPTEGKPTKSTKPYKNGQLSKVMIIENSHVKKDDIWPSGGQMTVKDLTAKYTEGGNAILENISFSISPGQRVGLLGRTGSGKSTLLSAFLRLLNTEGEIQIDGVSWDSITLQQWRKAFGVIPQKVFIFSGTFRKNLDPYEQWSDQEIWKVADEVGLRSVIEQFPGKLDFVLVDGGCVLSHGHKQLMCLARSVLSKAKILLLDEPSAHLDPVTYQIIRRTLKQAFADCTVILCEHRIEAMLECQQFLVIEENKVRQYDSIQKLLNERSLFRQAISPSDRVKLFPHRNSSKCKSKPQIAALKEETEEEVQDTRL
Take `CCN(CC)c1nc(Nc2ccc3[nH]ncc3c2)nc(OC(C(F)(F)F)C(F)(F)F)n1`: the EC50 is 2.8 µM.

With `CCN(CC)c1nc(Nc2ccc(C(=O)O)cc2)nc(OCC(F)(F)C(F)F)n1`, the EC50 was 2.5 µM.

As to `CCN(CC)c1nc(Nc2cccc([N+](=O)[O-])c2)nc(OC(C(F)(F)F)C(F)(F)F)n1`, the EC50 was 0.2 µM.

Turning to `CCN(CC)c1nc(Nc2cccc(Cl)c2)nc(OC(C(F)(F)F)C(F)(F)F)n1`, the EC50 was 2.8 µM.

With `CCN(CC)c1nc(Nc2ccc([N+](=O)[O-])cc2)nc(OC(C(F)(F)F)C(F)(F)F)n1`, the EC50 turned out to be 18 µM.

The test system of a further data set is Mus musculus. As to the kind of experiment: Induction of tear secretion in mouse at 250 pmol administered as single topical dose up to 8 hrs by phenol red thread test. The data set is classed as functional.
Details: not given
The procedure, abridged:
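Mice 8–12 weeks (25–35 g); single ocular dose of 250 pmol (100 μM) in 2.5 μL vehicle (0.3% CMC in Ringer's), both eyes treated identically, vehicle control. Tear volume by phenol red thread, 10 s in lateral canthus under isoflurane, before and at set times after dosing. 5 mice, 10 eyes per condition; two-way ANOVA with Dunnett test.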
As to `CCN(CC)c1nc(Nc2ccccc2)nc(OC(C(F)(F)F)C(F)(F)F)n1`, the result was Active.

A further data set deals with T1, Cystic fibrosis transmembrane conductance regulator. As to the kind of experiment: Activation of human CFTR expressed in FRT cells co-expressing YFP assessed as increase in forskolin-stimulated iodide influx at 10 uM measured after 10 mins for 2 to 12 sec by fluorescence assay. The data set is classed as cell-based.
Details: not given
A digest of the protocol:
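FRT cells stably coexpressing human wild-type CFTR and YFP-H148Q halide sensor; PBS wash, then 10 min with compound in PBS containing 125 nM forskolin. Plate reader: 2 s baseline, then 12 s after rapid iodide-containing solution addition; initial iodide influx rate taken as linear measure of channel function.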
Target sequence in this assay (P13569 whole entry, looked up): as the sequence (P13569 whole entry) above
As for `CC(=O)c1ccc(Nc2nc(OC(C(F)(F)F)C(F)(F)F)nc(OC(C(F)(F)F)C(F)(F)F)n2)cc1`, the outcome was inactive.

Consider `Cc1ccc(Nc2nc(OC(C(F)(F)F)C(F)(F)F)nc(OC(C(F)(F)F)C(F)(F)F)n2)cc1`, for which the outcome was inactive.

With `FC(F)(F)C(Oc1nc(Nc2ccc(Cl)cc2)nc(N2CCOCC2)n1)C(F)(F)F`, the result was inactive.

On to `FC(F)(F)C(Oc1nc(Nc2ccccc2)nc(OC(C(F)(F)F)C(F)(F)F)n1)C(F)(F)F`, for which the result was inactive.

Take `CC(=O)N1CCN(c2nc(Nc3ccccc3C(=O)c3ccccc3)nc(OC(C(F)(F)F)C(F)(F)F)n2)CC1`: the outcome was inactive.

Take `COc1nc(Nc2ccc(OC)c(Cl)c2)nc(OC)n1`: the outcome was inactive.

On to `O=[N+]([O-])c1cccc(Nc2nc(OC(C(F)(F)F)C(F)(F)F)nc(OC(C(F)(F)F)C(F)(F)F)n2)c1`, for which the outcome was inactive.

Consider `FC(F)(F)COc1nc(Nc2ccc(OC(F)(F)Cl)cc2)nc(OCC(F)(F)F)n1`, for which the outcome was inactive.

In the case of `COc1nc(Nc2ccc([N+](=O)[O-])cc2)nc(OC)n1`, the result was inactive.

With `Cc1ccccc1Nc1nc(OC(C(F)(F)F)C(F)(F)F)nc(OC(C(F)(F)F)C(F)(F)F)n1`, the outcome was inactive.

On to `Cc1ccc(Nc2nc(OC(C(F)(F)F)C(F)(F)F)nc(N3CCCCC3)n2)cc1`, for which the outcome was inactive.

In the case of `FC(F)(F)C(Oc1nc(Nc2cccnc2)nc(OC(C(F)(F)F)C(F)(F)F)n1)C(F)(F)F`, the result was inactive.

On to `CC(C)Nc1nc(Nc2ccc([N+](=O)[O-])cc2)nc(OC(C(F)(F)F)C(F)(F)F)n1`, for which the outcome was inactive.

As for `CC(C)(C)Nc1nc(Nc2ccc(OC(F)(F)Cl)cc2)nc(OCC(F)(F)F)n1`, the outcome was inactive.

As for `FC(F)(F)COc1nc(Nc2ccccc2)nc(OCC(F)(F)F)n1`, the outcome was inactive.

As to `CNc1nc(Nc2ccc([N+](=O)[O-])cc2)nc(OCC(F)(F)C(F)F)n1`, the outcome was Active.

As to `FC(F)(F)COc1nc(Nc2ccc(OC(F)(F)F)cc2)nc(NC2CC2)n1`, the result was inactive.

Turning to `FC(F)(F)C(Oc1nc(N2CCCCCC2)nc(N(c2ccccc2)c2ccccc2)n1)C(F)(F)F`, the outcome was inactive.

Regarding `Fc1ccc(Nc2nc(OC(C(F)(F)F)C(F)(F)F)nc(N3CCCCC3)n2)cc1`, the result was inactive.

`O=[N+]([O-])c1ccc(Nc2nc(OC(C(F)(F)F)C(F)(F)F)nc(OC(C(F)(F)F)C(F)(F)F)n2)cc1`: the result was inactive.

For the compound `CNc1nc(Nc2ccc(OC(F)(F)Cl)cc2)nc(OCC(F)(F)F)n1`, the result was inactive.

As for `CCN(CC)c1nc(Nc2ccccc2)nc(OC(C(F)(F)F)C(F)(F)F)n1`, the outcome was Active.

With `COc1ccc(Nc2nc(NC3CCCCC3)nc(OC(C(F)(F)F)C(F)(F)F)n2)cc1`, the result was inactive.

In the case of `CN(C)c1nc(Nc2ccc(OC(F)(F)F)cc2)nc(OCC(F)(F)F)n1`, the result was inactive.

As to `CNc1nc(Nc2ccc(C(C)=O)cc2)nc(OC(C(F)(F)F)C(F)(F)F)n1`, the outcome was inactive.

Turning to `O=[N+]([O-])c1ccccc1Nc1nc(OC(C(F)(F)F)C(F)(F)F)nc(OC(C(F)(F)F)C(F)(F)F)n1`, the result was inactive.

Regarding `CNc1nc(Nc2ccccc2C(F)(F)F)nc(OC(C(F)(F)F)C(F)(F)F)n1`, the result was inactive.

Regarding `C=CCNc1nc(Nc2cccc([N+](=O)[O-])c2)nc(OC(C(F)(F)F)C(F)(F)F)n1`, the outcome was Active.

As for `CCC(C)Nc1nc(Nc2ccc([N+](=O)[O-])cc2)nc(OC(C(F)(F)F)C(F)(F)F)n1` (configuration not stated), the result was inactive.

System in a further data set: not listed separately
As to the kind of experiment: Metabolic stability in rat hepatic microsomes assessed as parent compound remaining at 5 uM after 15 mins in presence of NADPH by LC-MS analysis. The data set is classed as ADME, Microsome. The conditions noted are these: liver microsomes, read-out: Stability. The procedure, abridged: as §1
(Microsomes from liver hold many membrane-bound enzymes, among them those of drug oxidation.)
As to `CCN(CC)c1nc(Nc2ccccc2)nc(OC(C(F)(F)F)C(F)(F)F)n1`, the remaining at […], 5 µM is under 40%.

In general, EC50 refers to the concentration giving half of the maximal effect.

The record behind these values is ChEMBL document CHEMBL3997791, “Nanomolar-Potency Aminophenyl-1,3,5-triazine Activators of the Cystic Fibrosis Transmembrane Conductance Regulator (CFTR) Chloride Channel for Prosecretory Therapy of Dry Eye Diseases” (J Med Chem, 2017).
